Data set [1] in a line: Thermodynamic stability in pH 7.0 buffer containing 100 mM Kcl, 10 mM sodium cacodylate. The format is physicochemical. The gist of the method:
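UV melting at 295 nm over 5–95 °C at 0.2 °C/min. Samples annealed 5 min at 80 °C, then slowly cooled. Nine strand concentrations spanning 10^-5–10^-6 M, set from absorbance above 80 °C. Heating and cooling profiles recorded. Thermodynamic parameters from non-linear fitting of melting curves with a unimolecular transition model.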

Data set [2] concerns Plasma. As to the kind of experiment: Anticoagulant activity in human plasma assessed as time required for clot formation at 0.33 mM at 37 degC. It is filed as functional. In outline:
(§1)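 Pooled citrate plasma from four healthy donors. Thrombin reagent pre-incubated with aptamer at 0.33 mM for 5 min, then mixed with an equal volume of plasma. Clotting time (thrombin time, seconds) read at 37 °C on an automated coagulation analyser. Antithrombin effect taken as the extra clotting time over a water-added reference.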

Another data set addresses Prothrombin (Homo sapiens, UniProt P00734). As to the kind of experiment: Binding affinity to thrombin at 37 degC by isothermal titration calorimetry. The gist of the method:
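ITC at 37 °C. One 0.2 µL pre-injection, discarded, then 19 × 2 µL injections. Heat of dilution from aptamer-into-buffer injections subtracted.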
(In general: ITC needs no label: the signal is the heat of the interaction.)

For data set [3], the system named is Plasma. As to the kind of experiment: Anticoagulant activity in human plasma assessed as time required for clot formation in presence of compound minus time required for clot formation in absence of compound at 0.33 mM at 37 degC. It is filed as functional. In outline:
as §1

pKd: −log10 of the molar value.

The pKd is the negative decadic logarithm of the Kd, by convention in mol/L. Take `Cc1cn([C@H]2C[C@H](OP(N)(=O)OC[C@H]3O[C@@H](n4cnc5c(=O)[nH]c(N)nc54)C[C@@H]3OP(N)(=O)OC[C@H]3O[C@@H](n4cnc5c(=O)[nH]c(N)nc54)C[C@@H]3O)[C@@H](COP(N)(=O)O[C@H]3C[C@H](n4cc(C)c(=O)[nH]c4=O)O[C@@H]3COP(N)(=O)O[C@H]3C[C@H](n4cnc5c(=O)[nH]c(N)nc54)O[C@@H]3COP(N)(=O)O[C@H]3C[C@H](n4cnc5c(=O)[nH]c(N)nc54)O[C@@H]3COP(N)(=O)OC[C@@H](COP(N)(=O)OC[C@@H](COP(N)(=O)OC[C@@H](COP(N)(=O)O[C@H]3C[C@H](n4cnc5c(=O)[nH]c(N)nc54)O[C@@H]3COP(N)(=O)O[C@@H]3C[C@@H](COP(N)(=O)O[C@H]4C[C@H](n5cc(C)c(=O)[nH]c5=O)O[C@@H]4COP(N)(=O)O[C@H]4C[C@H](n5c(C)cc(=O)[nH]c5=O)O[C@@H]4COP(N)(=O)O[C@H]4C[C@H](n5cnc6c(=O)[nH]c(N)nc65)O[C@@H]4COP(N)(=O)O[C@H]4C[C@H](n5cnc6c(=O)[nH]c(N)nc65)O[C@@H]4COC(=O)CCCC[C@@H]4SC[C@@H]5NC(=O)N[C@@H]54)O[C@H]3n3cnc4c(=O)[nH]c(N)nc43)O[C@H](CO)n3ccc(=O)[nH]c3=O)O[C@H](CO)n3cnc4c(=O)[nH]c(N)nc43)O[C@H](CO)n3ccc(=O)[nH]c3=O)O2)c(=O)[nH]c1=O` (stereo partly drawn): the Tm in data set [1] came out at 27 °C. In addition, the results for the Time in the data set on Plasma [2] and in the data set on Plasma [3] were 20.5 s and 1.5 s, respectively. Besides, the pKd on Prothrombin was 5.82.

As for `Cc1cn([C@H]2C[C@H](OP(N)(=O)OC[C@H]3O[C@@H](n4cnc5c(=O)[nH]c(N)nc54)C[C@@H]3OP(N)(=O)OC[C@H]3O[C@@H](n4cnc5c(=O)[nH]c(N)nc54)C[C@@H]3O)[C@@H](COP(N)(=O)OC[C@@H](COP(N)(=O)O[C@H]3C[C@H](n4cnc5c(=O)[nH]c(N)nc54)O[C@@H]3COP(N)(=O)O[C@H]3C[C@H](n4cnc5c(=O)[nH]c(N)nc54)O[C@@H]3COP(N)(=O)O[C@H]3C[C@H](n4cc(C)c(=O)[nH]c4=O)O[C@@H]3COP(N)(=O)O[C@H]3C[C@H](n4cnc5c(=O)[nH]c(N)nc54)O[C@@H]3COP(N)(=O)OC[C@@H](COP(N)(=O)O[C@H]3C[C@H](n4cnc5c(=O)[nH]c(N)nc54)O[C@@H]3COP(N)(=O)O[C@@H]3C[C@@H](COP(N)(=O)O[C@H]4C[C@H](n5cc(C)c(=O)[nH]c5=O)O[C@@H]4COP(N)(=O)O[C@H]4C[C@H](n5cc(C)c(=O)[nH]c5=O)O[C@@H]4COP(N)(=O)O[C@H]4C[C@H](n5cnc6c(=O)[nH]c(N)nc65)O[C@@H]4COP(N)(=O)O[C@H]4C[C@H](n5cnc6c(=O)[nH]c(N)nc65)O[C@@H]4COC(=O)CCCC[C@@H]4SC[C@@H]5NC(=O)N[C@@H]54)O[C@H]3n3cnc4c(=O)[nH]c(N)nc43)O[C@H](CO)n3ccc(=O)[nH]c3=O)O[C@H](CO)n3ccc(=O)[nH]c3=O)O2)c(=O)[nH]c1=O` (stereo partly drawn), the Tm in data set [1] came to 48.1 °C. Besides, the figures for the Time in the data set on Plasma [2] and with Plasma [3] were 28.7 s and 9.7 s, respectively. The negative-log Kd (pKd) on Prothrombin was 6.52.

In the case of `Cc1cn([C@H]2C[C@H](OP(N)(=O)OC[C@@H]3C[C@@H](OP(N)(=O)OC[C@H]4O[C@@H](n5cnc6c(=O)[nH]c(N)nc65)C[C@@H]4OP(N)(=O)OC[C@H]4O[C@@H](n5ccc(=O)[nH]c5=O)[C@H](O)[C@@H]4OP(N)(=O)OC[C@H]4O[C@@H](n5cnc6c(=O)[nH]c(N)nc65)[C@H](O)[C@@H]4OP(N)(=O)OC[C@H]4O[C@@H](n5ccc(=O)[nH]c5=O)[C@H](O)[C@@H]4OP(N)(=O)OC[C@H]4O[C@@H](n5cnc6c(=O)[nH]c(N)nc65)C[C@@H]4OP(N)(=O)OC[C@H]4O[C@@H](n5cnc6c(=O)[nH]c(N)nc65)C[C@@H]4OP(N)(=O)OC[C@H]4O[C@@H](n5ccc(=O)[nH]c5=O)[C@H](O)[C@@H]4OP(N)(=O)OC[C@H]4O[C@@H](n5cc(C)c(=O)[nH]c5=O)C[C@@H]4OP(N)(=O)OC[C@H]4O[C@@H](n5cnc6c(=O)[nH]c(N)nc65)C[C@@H]4OP(N)(=O)OC[C@H]4O[C@@H](n5cnc6c(=O)[nH]c(N)nc65)C[C@@H]4O)[C@H](n4cnc5c(=O)[nH]c(N)nc54)O3)[C@@H](COP(N)(=O)O[C@H]3[C@@H](O)[C@H](n4ccc(=O)[nH]c4=O)O[C@@H]3COP(N)(=O)O[C@H]3C[C@H](n4cnc5c(=O)[nH]c(N)nc54)O[C@@H]3COP(N)(=O)O[C@H]3C[C@H](n4cnc5c(=O)[nH]c(N)nc54)O[C@@H]3COC(=O)CCCC[C@@H]3SC[C@@H]4NC(=O)N[C@@H]43)O2)c(=O)[nH]c1=O` (stereo partly drawn), the Tm in data set [1] was determined as 29.7 °C. Further, the values for the Time in the data set with Plasma [2] and in the data set on Plasma [3] were 19 s and 0 s, respectively.

On to `Cc1cn([C@H]2C[C@H](OP(N)(=O)OC[C@@H]3C[C@@H](OP(N)(=O)OC[C@H]4O[C@@H](n5cnc6c(=O)[nH]c(N)nc65)C[C@@H]4OP(N)(=O)OC[C@H]4O[C@@H](n5cc(C)c(=O)[nH]c5=O)C[C@@H]4OP(N)(=O)OC[C@H]4O[C@@H](n5cnc6c(=O)[nH]c(N)nc65)C[C@@H]4OP(N)(=O)OC[C@H]4O[C@@H](n5cc(C)c(=O)[nH]c5=O)C[C@@H]4OP(N)(=O)OC[C@H]4O[C@@H](n5cnc6c(=O)[nH]c(N)nc65)C[C@@H]4OP(N)(=O)OC[C@H]4O[C@@H](n5cnc6c(=O)[nH]c(N)nc65)C[C@@H]4OP(N)(=O)OC[C@H](COP(N)(=O)OC[C@H]4O[C@@H](n5cc(C)c(=O)[nH]c5=O)C[C@@H]4OP(N)(=O)OC[C@H]4O[C@@H](n5cnc6c(=O)[nH]c(N)nc65)C[C@@H]4OP(N)(=O)OC[C@H]4O[C@@H](n5cnc6c(=O)[nH]c(N)nc65)C[C@@H]4O)O[C@H](CO)n4ccc(=O)[nH]c4=O)[C@H](n4cnc5c(=O)[nH]c(N)nc54)O3)[C@@H](COP(N)(=O)OC[C@@H](COP(N)(=O)O[C@H]3C[C@H](n4cnc5c(=O)[nH]c(N)nc54)O[C@@H]3COP(N)(=O)O[C@H]3C[C@H](n4cnc5c(=O)[nH]c(N)nc54)O[C@@H]3COC(=O)CCCC[C@@H]3SC[C@@H]4NC(=O)N[C@@H]43)O[C@H](CO)n3ccc(=O)[nH]c3=O)O2)c(=O)[nH]c1=O` (stereo partly drawn), for which the Tm in data set [1] is 47.4 °C. For the same compound, the Time in the data set on Plasma [2] was 19.4 s; in the data set on Plasma [3], 0.4 s.

`Cc1cn([C@H]2C[C@H](OP(N)(=O)OC[C@@H]3C[C@@H](OP(N)(=O)OC[C@H]4O[C@@H](n5cnc6c(=O)[nH]c(N)nc65)C[C@@H]4OP(N)(=O)OC[C@H](COP(N)(=O)OC[C@H]4O[C@@H](n5cnc6c(=O)[nH]c(N)nc65)C[C@@H]4OP(N)(=O)OC[C@H]4O[C@@H](n5cc(C)c(=O)[nH]c5=O)C[C@@H]4OP(N)(=O)OC[C@H]4O[C@@H](n5cnc6c(=O)[nH]c(N)nc65)C[C@@H]4OP(N)(=O)OC[C@H]4O[C@@H](n5cnc6c(=O)[nH]c(N)nc65)C[C@@H]4OP(N)(=O)OC[C@H](COP(N)(=O)OC[C@H]4O[C@@H](n5cc(C)c(=O)[nH]c5=O)C[C@@H]4OP(N)(=O)OC[C@H]4O[C@@H](n5cnc6c(=O)[nH]c(N)nc65)C[C@@H]4OP(N)(=O)OC[C@H]4O[C@@H](n5cnc6c(=O)[nH]c(N)nc65)C[C@@H]4O)O[C@H](CO)n4ccc(=O)[nH]c4=O)O[C@H](CO)n4ccc(=O)[nH]c4=O)[C@H](n4cnc5c(=O)[nH]c(N)nc54)O3)[C@@H](COP(N)(=O)OC[C@@H](COP(N)(=O)O[C@H]3C[C@H](n4cnc5c(=O)[nH]c(N)nc54)O[C@@H]3COP(N)(=O)O[C@H]3C[C@H](n4cnc5c(=O)[nH]c(N)nc54)O[C@@H]3COC(=O)CCCC[C@@H]3SC[C@@H]4NC(=O)N[C@@H]43)O[C@H](CO)n3ccc(=O)[nH]c3=O)O2)c(=O)[nH]c1=O` (stereo partly drawn): in data set [1], the Tm was found to be 51 °C. Moreover, the figures for the Time with Plasma [2] and in the data set on Plasma [3] were 19.5 s and 0.5 s, respectively.

In the case of `Cc1cn([C@H]2C[C@H](OP(N)(=O)OC[C@@H]3C[C@@H](OP(N)(=O)OC[C@H]4O[C@@H](n5cnc6c(=O)[nH]c(N)nc65)C[C@@H]4OP(N)(=O)OC[C@H]4O[C@@H](n5ccc(=O)[nH]c5=O)[C@H](O)[C@@H]4OP(N)(=O)OC[C@H]4O[C@@H](n5cnc6c(=O)[nH]c(N)nc65)C[C@@H]4OP(N)(=O)OC[C@H]4O[C@@H](n5cc(C)c(=O)[nH]c5=O)C[C@@H]4OP(N)(=O)OC[C@H]4O[C@@H](n5cnc6c(=O)[nH]c(N)nc65)C[C@@H]4OP(N)(=O)OC[C@H]4O[C@@H](n5cnc6c(=O)[nH]c(N)nc65)C[C@@H]4OP(N)(=O)OC[C@H]4O[C@@H](n5cc(C)c(=O)[nH]c5=O)C[C@@H]4OP(N)(=O)OC[C@H]4O[C@@H](n5cc(C)c(=O)[nH]c5=O)C[C@@H]4OP(N)(=O)OC[C@H]4O[C@@H](n5cnc6c(=O)[nH]c(N)nc65)C[C@@H]4OP(N)(=O)OC[C@H]4O[C@@H](n5cnc6c(=O)[nH]c(N)nc65)C[C@@H]4O)[C@H](n4cnc5c(=O)[nH]c(N)nc54)O3)[C@@H](COP(N)(=O)O[C@H]3C[C@H](n4cc(C)c(=O)[nH]c4=O)O[C@@H]3COP(N)(=O)O[C@H]3C[C@H](n4cnc5c(=O)[nH]c(N)nc54)O[C@@H]3COP(N)(=O)O[C@H]3C[C@H](n4cnc5c(=O)[nH]c(N)nc54)O[C@@H]3CO)O2)c(=O)[nH]c1=O` (stereo partly drawn), the negative logarithm of the Kd (pKd) at Prothrombin is 7.43.

The values are drawn from ChEMBL document CHEMBL1811902, “Thermodynamic and biological evaluation of a thrombin binding aptamer modified with several unlocked nucleic acid (UNA) monomers and a 2'-C-piperazino-UNA monomer” (Bioorg Med Chem, 2011).
